From ChEMBL document CHEMBL4513216, “Probing the Open Global Health Chemical Diversity Library for Multistage-Active Starting Points for Next-Generation Antimalarials” (ACS Infect Dis, 2020)

Assay: Toxicity liver stage against HepG2, at 10uM
Format: cell-based
Parameters: test concentration 10 uM, cell line HepG2-A16-CD81EGFP
Details: human, HepG2-A16-CD81EGFP cells; read-out: INHIBITION
How it was run: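 Uninfected HepG2-A16-CD81EGFP cells, 3 × 10^3 per well, 1536-well, plated on prespotted compound at 10 μM final, parasite-free screening media added to match infected plates; puromycin 10 μM positive, DMSO 0.5% negative; run in parallel with 48 h PbLuc assay at 37 °C, 5% CO2; viability by CellTiter-Glo luminescence, normalized to controls.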

Structure (SMILES) | cytotoxicity at 10 µM [%]
CCCc1ccc2oc(C(=O)N3CCC(O)CC3)c(C)c2c1 | 0.361
CC(C)COC(C)C(=O)NCCNS(C)(=O)=O (stereo unspecified) | -5.26
O=C(CSc1nncs1)N1CCN(Cc2ccc(Cl)s2)CC1 | -4.14
CN(C)C(=O)c1cc2ncc(C(=O)NC3CC3)cc2n1C | -0.931
N#CCCN(CC1CCCO1)C(=O)c1ccc2nonc2c1 (stereo unspecified) | 1.35
CC[S+](CC)[c-]1c(=O)[nH]c(=O)n(Cc2ccc(F)cc2)c1=O | 4.12
CC(C)NC(=O)c1cccc(Oc2ccc3nncn3n2)c1 | -13.3
Cn1cnc2ccc(NC(=O)CCCn3cccn3)cc2c1=O | 4.31
COCCc1nnc(NC(=O)CSCc2ccccc2)o1 | -3.75
O=C1CCC2(CCCN(C(=O)Cc3ccccc3)C2)N1 (stereo unspecified) | 8.18
O=C(NC1CC1)N1C[C@H]2CN(c3ccccc3)C(=O)[C@H]2C1 | -1.13
Cc1nc(-c2cc(C(=O)NCC(C)(C)CO)c3ccccn23)cs1 | 6.1
COc1cc(N2C[C@@H]3COC[C@]3(C(=O)NCc3ccccn3)C2)ncn1 | 7.55
CC(C)N(C)Cc1noc2c1CN(C(=O)c1cnccn1)CC2 | 4.44
Cc1cc(CN2C[C@H]3CCC[C@@]3(COCC(=O)N3CCCC3)C2)no1 | 8.31
CN(C)Cc1cc(=O)n2c(n1)CN(CC1CC1)CCC2 | 5.71
CCO[C@@H]1CC[C@H]2[C@H]1OCCN2S(=O)(=O)C1CC1 | 5.64
Cc1ccc(Cn2c(=O)[nH]c3csnc3c2=O)cc1 | 2.93
O=C(NCCN1CCNCC1)c1c(O)c2ccccc2[nH]c1=O | 21
Cc1ccc(C(=O)Nc2nn[nH]n2)s1 | -0.246
Cc1nc(N2CCCCC2)ncc1-c1cc(O)[nH]n1 | 2.76
CC(C)NC(=O)C1(Cc2ccccc2-c2ccccc2)CCCNC1 (stereo unspecified) | 3.05
COc1ccc2c(c1)CC(C1CCOCC1)N(C(=O)c1ccn(C)n1)C2 (stereo unspecified) | 1.78

Structure (SMILES) | cytotoxicity at 10 µM [%]
CC(C)c1cc(C(=O)N2CCC3(CCc4ccccc4C(=O)N3)C2)no1 (stereo unspecified) | 6.83
CCc1nccn1CCC(=O)N1CCCC1c1cncc(NC)n1 (stereo unspecified) | 3.53
O=c1[nH]cc(N2CCCCC2)c(=O)[nH]1 | 5.55
Cc1c[nH]nc1C1CCCN(C(=O)Cn2cccn2)C1 (stereo unspecified) | -14.5
CN(C)c1cc(C2CCCN(C(=O)Cn3cc(Cl)cn3)C2)ccn1 (stereo unspecified) | -23.2
CCn1ncc(CN2C[C@@H]3CCCN3C[C@H]2CCSC)c1C | -19.1
COc1cccc(CC(=O)N2CCCC(c3n[nH]c4nccnc34)C2)c1 (stereo unspecified) | 4.62
Cc1ccsc1CN(CCCN(C)C)Cc1ccccn1 | -4.11
CCc1nnc2n1CCN(C(C(=O)NC1CC1)c1ccc(F)cc1)C2 (stereo unspecified) | 2.16
Cc1ccc(S(=O)(=O)Nc2cccnc2O)cc1C | 3.33
COc1cccc(CNC(=O)CCOc2ccccc2C)c1 | -1.2
CCNc1cc2c(nn1)CCN(C(=O)Cc1ccc3c(c1)CCO3)C2 | 1.42
CC(=O)NCCCSC1CCN(c2ccccc2F)C1=O (stereo unspecified) | -2.45
Cc1ccnc(C(NC(=O)c2ccc(O)nc2C)C2CC2)n1 (stereo unspecified) | -5.3
CCN1CCC(NC(=O)c2ccc(F)cc2I)CC1 | -10
CC(C)C(C)(C#N)NC(=O)Cn1cc(C(N)=O)c(-c2ccccc2)n1 (stereo unspecified) | -8.82
CC(NCC1CCN(CCO)CC1)c1ccc(OC(F)(F)F)cc1 (stereo unspecified) | -15.1
CCC(=O)N1CCCN(Cc2cc(F)cc(Br)c2)CC1 | 10.3
Cc1nnc2n1CCN(C(=O)CN1C(=O)CCCc3ccccc31)C2 | -11.4
CC(=O)c1csc(-c2csc(Cn3ccc(=O)[nH]c3=O)n2)c1 | 5.39
CCc1nnc(C(C)N2CCc3cncnc3C2)o1 (stereo unspecified) | 7.49
CN(C)C(=O)Cc1ccccc1NCc1cccc2cccnc12 | -1.81
CCC(C)CS(=O)(=O)NC(=O)C1CC1 (stereo unspecified) | -4.69

Structure (SMILES) | cytotoxicity at 10 µM [%]
Cc1cccc(C2(CNC(=O)C(C)S(C)(=O)=O)CCCC2)c1 (stereo unspecified) | -2.76
Cc1csc(CNC(=O)NCC2(c3ccc4c(c3)OCO4)CC2)n1 | 0.0902
Cc1cc(CN2CCN(c3ccnc(-c4ccccc4)n3)CC2)no1 | -8.92
O=C(CN1CCCNC1=O)Nc1ccccc1SC(F)(F)F | 12.7
CCC(=O)N1CCC(NC(=O)c2cccc(-n3ccnc3)c2)C1 (stereo unspecified) | 8.96
Cc1cc(CNC(=O)N2CCc3ccccc3C2CO)c(C)o1 (stereo unspecified) | 7.44
O=C(NCCN1CCOCC1)NCc1ncc(-c2ccccc2)o1 | 1.26
COc1cc(CNC(=O)NCCCF)cc(Br)c1OC | 11.4
CCn1cc(C(=O)NC2CCN(S(C)(=O)=O)CC2)c2ccccc21 | 0.95
O=C(CSc1ccc2c(c1)OCCO2)NS(=O)(=O)C1CCCCC1 | -3.69
Cn1cc(NC(=O)Cn2c(CS(C)(=O)=O)nc3ccccc32)cn1 | 1.31
COc1ccc(C2CCCN2C(=O)CCNc2ncccn2)cc1 (stereo unspecified) | -13.9
CS(=O)(=O)N1CCO[C@@H]2CN(C(=O)c3cccnc3)C[C@@H]2C1 | 7.64
c1cnc(NCc2noc3c2CN(c2cnccn2)CC3)nc1 | 0.774
Cc1cc(C(=O)NC2CCc3c(ccc(=O)n3CC(C)C)C2)no1 (stereo unspecified) | 7.15
O=C(C1CCOC1)N1CCC2(CC1)Cc1ccccc1CNC2=O (stereo unspecified) | -113
CCOc1ccccc1CC(=O)N1C[C@H](C2CC2)[C@@H](N)C1 | -2.45
CCn1nc(CC(C)C)cc1C(=O)N1CCC2(CC1)[C@H](O)C[C@@H]2O | -7.2
O=C(c1cnc(Nc2ccccc2)nc1)N1CCC(O)(CO)CC1 | -0.756
COCC1(C(=O)N[C@H]2CN(c3noc(C)n3)C[C@@H]2C2CC2)CCC1 | -135
c1cc(-c2ccc(CN3CCC4(CCNCC4)CC3)s2)[nH]n1 | -166
O=C(NCCn1cc(Cl)cn1)C1CCN(C(=O)C2CC2)CC1 | -50.5
NC1CCN(S(=O)(=O)c2ccc(C(=O)N3CCSCC3)cc2)C1 (stereo unspecified) | 7.1

Structure (SMILES) | cytotoxicity at 10 µM [%]
O=C(c1coc(COc2ccccc2F)n1)N1CCC[C@H]1CO | 0.835
COCCc1noc(CN(C)C(=O)C(C)N2CCc3ccccc3C2)n1 (stereo unspecified) | -0.262
CCN1CC2(CCC1=O)CCN(CCc1nccn1C)CC2 | 4.65
COc1ccccc1CN1C(=O)O[C@@H]2CN(c3nccs3)C[C@@H]21 | 6.27
Cc1ccc(C(=O)N2Cc3ccccc3C2)cc1N1CCNC1=O | -13.9
CC(C)n1ccnc1C1CCN(C(=O)c2cc[nH]n2)CC1 | -3.28
CCCN1CCCn2nc(CNS(=O)(=O)c3cccc(C#N)c3)cc2C1 | -2.96
Cc1ccsc1[C@@H]1CCN(C(=O)CCC(=O)N2CCCCCC2)C[C@H]1O | -1.72
CCn1c(N)nc2cc(C(=O)NCc3ccccc3Cl)cnc21 | -14.1
Fc1ccccc1C1NCCc2cc3c(cc21)OCCO3 (stereo unspecified) | -10.2
Cc1cnn(CC2CCCN2Cc2nnc(C3CC3)o2)c1 (stereo unspecified) | -21.7
COc1c(CNCc2cccc(Cn3cccn3)c2)c(C)nn1C | 1.33
O=C(Nc1ccc(OC2CCCC2)cc1)C1CCCN1c1nccs1 (stereo unspecified) | -10.2
CN(C)c1cc(C(=O)N2CCCCC2)ccn1 | -4.63
O=C(Nc1ncn(CC(=O)N2CCCCCC2)n1)C1CCCC1 | -11.2
CCOc1ccc(C#N)cc1NCC(=O)NC(=O)NC | -8.35
O=C(c1ccc(-n2ccnc2)cc1)N1CCCC(n2ccnc2)C1 (stereo unspecified) | -21.1
CCN(CC1CCCO1)C(=O)Nc1cc(C(N)=O)ccc1OC (stereo unspecified) | -7.33
Cc1cc(CN2CCOC(CNc3cccnn3)C2)on1 (stereo unspecified) | -13.8
Cc1csc(N2CCN(C(=O)c3ccc(C)s3)CC2)n1 | -24.3
Cc1cc(C)n(CC2CCCN2C(=O)Cc2c(C)nc(C)[nH]c2=O)n1 (stereo unspecified) | -12.8
CCc1nc(C)c(C(=O)NCCNc2ncccc2C#N)s1 | -8.54
NC(=O)c1cc(C2CCCN(C(=O)CCc3cscn3)C2)n[nH]1 (stereo unspecified) | -7.59

Structure (SMILES) | cytotoxicity at 10 µM [%]
c1ccc(-n2ncc(CNC3CCc4ncnn4C3)n2)cc1 (stereo unspecified) | -3.38
Cc1ccccc1OCCC(=O)N1CCCC(n2cncn2)C1 (stereo unspecified) | -17.6
CCn1ccnc1CNCC1CCN(CC(O)c2ccccc2)CC1 (stereo unspecified) | -12.8
Cc1cnc(CN2CCOC(CNc3cccnn3)C2)cn1 (stereo unspecified) | -5.15
CCc1nc(C2CCCN2C(=O)c2ccc3c(c2)nnn3CC)no1 (stereo unspecified) | 4.5
O=C(NCc1nnc2n1CCCC2)N1CCc2ccccc2C1 | 4.79
CCN1CCN(C2CCN(Cc3nnc(C(C)(C)C)o3)CC2)C1=O | 3.8
CC(OCC(F)(F)F)C(=O)NCc1ccc(-n2cncn2)nc1 (stereo unspecified) | -2.55
CC(=O)N1CCC2(CC1)CN(C)C(=O)C[C@H]2C(F)(F)F | -161
O=C1CCC2(CCC(NCc3ccoc3)CC2)N1 (stereo unspecified) | 1.14
c1cc(CN2CC[C@H]3CO[C@H](CN4CCOCC4)[C@H]3C2)cs1 | 4.91
COc1ccc(CCNCc2c(C)nn(C)c2N(C)C)cc1OC | -11.3
COCC(=O)N1CCc2ccc(=O)n(Cc3csc(C)n3)c2CC1 | 8.19
Cn1cc(C(=O)N2CC[C@@H]3[C@@H]2CCN3c2ncc(F)cn2)cn1 | 13.8
Cc1ccsc1C(=O)N1C[C@@H]2CN(Cc3ccoc3)CCO[C@@H]2C1 | -1.19
O=C(c1ccc(F)cc1)N1CCC2(CCN(Cc3ccccn3)C2=O)C1 (stereo unspecified) | -136
CC(=O)N1CCCC1c1nnn2cc(Nc3ccccc3)ccc12 (stereo unspecified) | 12.2
CC(C)CCN1CCc2[nH]nc(C(=O)N3CCCC3C)c2C1 (stereo unspecified) | 4.32
O=C(CCc1ccccc1)NC1CCC2(CCC(=O)N2)CC1 (stereo unspecified) | 1.35
